One test concerns the target Estrogen receptor beta (Homo sapiens, UniProt Q92731). Briefly: Binding affinity against human estrogen receptor beta. The procedure, abridged: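 Competitive binding to human ERβ, reported as Ki (nM). Compounds generally run in duplicate; minimum significant ratio for the binding assay is 2-fold.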
The target of another test is T1, Estrogen receptor (Homo sapiens, UniProt P03372).
T1 sequence (P03372 whole entry): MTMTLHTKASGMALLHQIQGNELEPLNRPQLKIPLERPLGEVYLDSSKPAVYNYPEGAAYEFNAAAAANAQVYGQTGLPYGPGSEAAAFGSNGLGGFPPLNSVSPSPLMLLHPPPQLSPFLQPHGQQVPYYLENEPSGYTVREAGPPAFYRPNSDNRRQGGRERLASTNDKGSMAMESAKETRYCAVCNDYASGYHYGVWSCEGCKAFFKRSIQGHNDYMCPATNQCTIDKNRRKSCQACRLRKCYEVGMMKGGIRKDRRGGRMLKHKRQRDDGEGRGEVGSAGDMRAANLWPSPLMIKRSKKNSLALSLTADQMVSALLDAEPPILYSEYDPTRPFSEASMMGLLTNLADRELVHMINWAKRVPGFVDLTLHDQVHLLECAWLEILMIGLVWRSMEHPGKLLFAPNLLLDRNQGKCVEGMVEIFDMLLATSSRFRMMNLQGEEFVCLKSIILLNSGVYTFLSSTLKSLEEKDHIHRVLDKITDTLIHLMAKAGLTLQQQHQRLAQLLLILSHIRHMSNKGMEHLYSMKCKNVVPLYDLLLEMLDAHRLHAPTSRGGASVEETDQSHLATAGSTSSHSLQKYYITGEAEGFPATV
In words: Binding affinity against human estrogen receptor alpha.

For test [1], the system named is Rattus norvegicus. In words: (§1) Percent decrease in serum cholesterol in ovariectomized (OVX) rats at 0.10 mg/kg dose. The test is classed as functional. Particulars: dose 0.1 mg/kg. The essentials:
(§2)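 Six-month-old ovariectomized rats were dosed orally for 5 weeks, and total serum cholesterol was measured against OVX controls. Groups were compared by one-way ANOVA with p < 0.05.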

For test [2], the system named is Rattus norvegicus. The test is described as §1. To be noted: dose 0.1 mg/kg. More on the design: scale not given: the % may be the effect or the level left.
Test [3] relates to Rattus norvegicus. Briefly: Bone density at proximal metaphysis of excised femur in ovariectomized (OVX) rats at 1.00 mg/kg dose. The test is classed as functional. The essentials: (§3)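 Six-month-old ovariectomized rats were dosed orally for 5 weeks. Bone density was measured at the proximal metaphysis of the excised femur. Percent protection was calculated for each animal as (BMD test − BMD OVX)/(BMD sham − BMD OVX) × 100. Statistics used one-way ANOVA with p < 0.05.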

In test [4] the test system is Rattus norvegicus. Briefly: Bone density at proximal metaphysis of excised femur in ovariectomized (OVX) rats at 0.01 mg/kg dose. The test is classed as functional. The essentials: as §3
For test [5], the species on record is Rattus norvegicus. Briefly: Effective dose in rat. Type of test: functional.
The subject of test [6] is Rattus norvegicus. Briefly: Bone density at proximal metaphysis of excised femur in ovariectomized (OVX) rats at 10.00 mg/kg dose. The test is classed as functional. The procedure, abridged: as §3
The subject of test [7] is Rattus norvegicus. In words: (§4) Percent decrease in serum cholesterol in ovariectomized (OVX) rats at 10 mg/kg dose. Type of test: functional. The procedure, abridged:
as §2

The test system of test [8] is Rattus norvegicus. In words: Bone density at proximal metaphysis of excised femur in ovariectomized (OVX) rats at 0.1 mg/kg dose. Type of test: functional. The essentials: as §3
Test [9] concerns Rattus norvegicus. Described as §4. The test is classed as functional. More on the design: scale not given: the % may be the effect or the level left. The procedure, abridged:
as §2

Here are results for seven compounds from ChEMBL document CHEMBL1136468, “B-ring unsaturated estrogens: biological evaluation of 17alpha-Dihydroequilein and novel B-Nor-6-thiaequilenins as tissue selective estrogens” (Bioorg Med Chem Lett, 2003).

Sequence of Estrogen receptor beta (Q92731 whole entry): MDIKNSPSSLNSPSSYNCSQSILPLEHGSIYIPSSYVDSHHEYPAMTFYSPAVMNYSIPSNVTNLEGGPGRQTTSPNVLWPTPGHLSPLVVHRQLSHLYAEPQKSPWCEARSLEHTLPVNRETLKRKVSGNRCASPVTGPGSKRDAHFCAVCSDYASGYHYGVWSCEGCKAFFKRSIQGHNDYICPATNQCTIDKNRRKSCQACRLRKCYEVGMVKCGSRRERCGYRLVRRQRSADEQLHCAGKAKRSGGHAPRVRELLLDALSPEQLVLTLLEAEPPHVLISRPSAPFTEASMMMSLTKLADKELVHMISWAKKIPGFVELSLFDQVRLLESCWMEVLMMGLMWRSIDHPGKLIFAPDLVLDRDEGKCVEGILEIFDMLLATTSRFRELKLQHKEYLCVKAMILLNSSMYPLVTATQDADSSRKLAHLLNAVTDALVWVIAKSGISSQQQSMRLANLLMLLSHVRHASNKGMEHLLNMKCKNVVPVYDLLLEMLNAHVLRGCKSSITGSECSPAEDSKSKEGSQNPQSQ

In general, Ki refers to a dissociation constant, usually derived from enzyme kinetics or from competition with a known ligand. As to `C[C@@]12CCc3c(sc4cc(O)ccc34)[C@H]1CC[C@H]2O`, the Ki on Estrogen receptor beta was 0.017 µM; on Estrogen receptor it was 0.013 µM.
The compound `C#C[C@]1(O)CC[C@H]2[C@@H]3CCc4cc(O)ccc4[C@H]3CC[C@@]21C` [ETHINYL ESTRADIOL] gave a Decrease in the test on Rattus norvegicus [1] of 83.3%. In the test on Rattus norvegicus [2], this compound displayed an Activity of 83.3%.
In the case of `C[C@]12CCc3c(sc4cc(O)ccc34)[C@@H]1CC[C@@H]2O`, the Ki on Estrogen receptor beta is 0.011 µM; on Estrogen receptor it was 0.004 µM.
As a reminder, the ED50 is the midpoint of the dose-response relation. On to `C[C@]12CCc3c(ccc4cc(O)ccc34)[C@@H]1CC[C@H]2O`, for which the Decrease with Rattus norvegicus [1] is on record as 66.3%; with Rattus norvegicus [7], 93.8%. Besides, the Protection in the test with Rattus norvegicus [3] came to 59.5%; in the test on Rattus norvegicus [4], 6.1%; in the test on Rattus norvegicus [6] it was 119%; in the test on Rattus norvegicus [8], 26.5%. Besides, the Ki on Estrogen receptor beta was 0.024 µM. In the test filed under Rattus norvegicus [5], this compound showed an ED50 of less than 0.1 mg/kg. Besides, in the test on Rattus norvegicus [9], the Activity came out at 93.8%.
As to `C[C@@]12CCc3c(sc4cc(O)ccc34)[C@@H]1CC[C@H]2O`, the Ki was found to be 0.12 µM on Estrogen receptor beta and 0.024 µM at Estrogen receptor.
Regarding `C[C@]12CCc3c(sc4cc(O)ccc34)[C@H]1CC[C@@H]2O`, the Ki at Estrogen receptor beta turned out to be 0.047 µM; at Estrogen receptor, 0.01 µM.
On the same counts, the results for `C[C@]12CCc3c(sc4cc(O)ccc34)[C@@H]1CC[C@H]2O` are 0.073 µM and 0.023 µM.
